Values without a mark were called inactive. Inconclusive results are not listed. Activity calls are given as the source filed them.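 How the source made its calls, unless noted: active means RAM network inhibition above 8.4% in each of two replicates, 3 SD over the compound average; inconclusive means above 8.4% inhibition in only one replicate; inactive means 8.4% inhibition or less in each replicate.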
Legend:
[1] = S. cerevisiae growth inhibition in permissive medium (OD615), pilot counter-assay for S. cerevisiae lifespan shortening project, permissive growth control (AID 705;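 active means growth inhibition above 25% in both replicates, a cutoff set 3 SD above the mean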); conditions: OD615, 24 h, at 10 µM, stronger effect = higher value
Method in brief: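 System: engineered DeaD yeast; Medium: permissive raffinose/galactose medium; Compound dosing: 10 µM single dose, 0.25% DMSO; Incubation: 4 h cell pre-growth, 24 h exposure at 30 °C; Technique: OD at 615 nm; Evaluation: growth inhibition from lowered OD615 after 24 h.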

[2] = S. cerevisiae growth inhibition in restrictive medium, OD615, pilot screen, restrictive growth control, yeast lifespan reduction project (AID 706;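 active means growth inhibition above a set limit, 3 SD over mean compound inhibition, in both replicates, cut at about 43% in these data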;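 further: modified DeaD lifespan yeast strain shifted to restrictive glucose medium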); conditions: OD615, 48 h, at 10 µM, stronger effect = higher value
Method in brief: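 Material: modified S. cerevisiae; buffer or medium: CSMM-D glucose medium; doses: one concentration, 10 µM final, 0.25% DMSO; incubation: 48 h compound exposure at 30 °C; detection: optical density at 615 nm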

[3] = doxorubicin toxicity protection in MRP-1 cells – H69AR cells, CellTiter-Glo, duplicate, MRP-1 activator project, pilot screen (AID 807;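 active means viability increase at or above a cutoff of the median across tested compounds plus 3 SD, cut at about 8.5% in these data, passing the limit was not always enough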;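 further: compound pretreatment 18-22 h then 72 h combined with doxorubicin; 0% = doxorubicin alone and 100% = vehicle without doxorubicin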); conditions: H69AR viability with doxorubicin, CellTiter-Glo luminescence; at 10 µM; stronger effect = higher value
[4] = viability of HCT116 without oncogenic beta-catenin – human colon tumor cells, pilot screen (AID 823;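 active means cell viability at or below a set limit in both duplicate runs, the limit being the all-compound median minus 4 SD, cut at about 23% in these data, passing the limit was not always enough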;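 further: 0% = wells killed by 20 µM Hyamine and 100% = untreated DMSO cell wells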); conditions: HCT116 beta-catenin knockout viability, CellTiter-Glo, 60 h; at 10 µM; stronger effect = lower value
[5] = RAM pathway blockade in budding yeast – dse1pr::URA3 reporter, 5-FOA selection, pilot screen (AID 869;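 active means inhibition over a set limit, the all-compound mean plus 3 SD, in both replicate runs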;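 further: 0% = DMSO wells with no growth and 100% = 10 µM 1-NA-PP1 with full growth; RAM network block rescues cells from 5-FOA so hits raise OD615 growth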); conditions: S. cerevisiae dse1pr::URA3 5-FOA growth, OD615, 2 d; at 10 µM; stronger effect = higher value; strain carries analog-sensitive mutant Cbk1 kinase
[6] = RAM signaling pathway blockade in yeast – S. cerevisiae, Pdr1DBD-CYC8 efflux-inhibited sensitized strain, primary screen (AID 1298);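 further: 0% = DMSO untreated cells without growth and 100% = 10 µM 1-NA-PP1 full growth; higher means more yeast growth rescued from 5-FOA killing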; conditions: S. cerevisiae cbk1-as DSE1-URA3 strain, 5-FOA growth OD615, 2 d; at 50 µM; stronger effect = higher value

**Q.** Which growth inhibition [1] does the source give for `COc1ccc2c(c1)SC1=NCCS(=O)(=O)N12` here?
**A.** The growth inhibition was -7.75%.

**Q.** What about the growth inhibition [2] of the same compound?
**A.** The growth inhibition was -10.4%.

**Q.** What about the viability increase [3] of the same compound?
**A.** The viability increase was -2.86%.

**Q.** What about the viability [4] of the same compound?
**A.** The viability was 105%.

**Q.** And the inhibition [5]?
**A.** Its inhibition is 0.315%.

**Q.** What about the RAM network inhibition [6] of the same compound?
**A.** Its RAM network inhibition is 4.32%.

**Q.** Which growth inhibition [1] does the source give for `CCC(=O)Nc1cc(C)c(NC(=O)c2ccco2)cn1` here?
**A.** Its growth inhibition is -18.1%.

**Q.** What about the growth inhibition [2] of the same compound?
**A.** Its growth inhibition is -13.9%.

**Q.** And the viability increase [3]?
**A.** Its viability increase is 0.56%.

**Q.** What about the viability [4] of the same compound?
**A.** Its viability is 98.5%.

**Q.** What about the inhibition [5] of the same compound?
**A.** Its inhibition is 1.52%.

**Q.** And the RAM network inhibition [6]?
**A.** Its RAM network inhibition is 4.21%.

**Q.** For `CCCCCCn1c(SCC(=O)c2ccccc2)nc2c1c(=O)[nH]c(=O)n2C`, which growth inhibition [1] is on record?
**A.** The growth inhibition was -4.82%.

**Q.** What about the growth inhibition [2] of the same compound?
**A.** Its growth inhibition is 42.6% (active).

**Q.** And the viability increase [3]?
**A.** Its viability increase is -7.17%.

**Q.** And the viability [4]?
**A.** Its viability is 53%.

**Q.** And the inhibition [5]?
**A.** The inhibition was 2.08%.

**Q.** And the RAM network inhibition [6]?
**A.** Its RAM network inhibition is 6.13%.

**Q.** Which results are given for `CCCSc1nc(N)c2c3c(sc2n1)CN(C)CC3`?
**A.** growth inhibition [1]: -25%; growth inhibition [2]: -3.27%; viability increase [3]: -2.7%; viability [4]: 80.9%; inhibition [5]: 1.02%; RAM network inhibition [6]: 6.8%

**Q.** For `CC(C)Sc1nc(N)c2c3c(sc2n1)CN(C)CC3`, which growth inhibition [1] is on record?
**A.** The growth inhibition was -10.7%.

**Q.** What about the growth inhibition [2] of the same compound?
**A.** Its growth inhibition is 9.69%.

**Q.** And the viability increase [3]?
**A.** Its viability increase is -3.04%.

**Q.** What about the viability [4] of the same compound?
**A.** Its viability is 101%.

**Q.** What about the inhibition [5] of the same compound?
**A.** The inhibition was 1.16%.

**Q.** And the RAM network inhibition [6]?
**A.** Its RAM network inhibition is 5.2%.

**Q.** Which growth inhibition [1] does the source give for `Cn1cc(S(=O)(=O)CC(=O)Nc2ccc3c(c2)OCCO3)c2ccccc21` here?
**A.** Its growth inhibition is -14.9%.

**Q.** And the growth inhibition [2]?
**A.** Its growth inhibition is -1.21%.

**Q.** And the viability increase [3]?
**A.** Its viability increase is -1.77%.

**Q.** What about the viability [4] of the same compound?
**A.** The viability was 106%.

**Q.** And the inhibition [5]?
**A.** The inhibition was 3.01%.

**Q.** And the RAM network inhibition [6]?
**A.** Its RAM network inhibition is 3.07%.

**Q.** Which results are given for `CC(=O)Nc1cc(OC(=O)c2ccco2)cc(OC(=O)c2ccco2)c1`?
**A.** growth inhibition [1]: -22.3%; growth inhibition [2]: 3.33%; viability increase [3]: -2.27%; viability [4]: 103%; inhibition [5]: 1.36%; RAM network inhibition [6]: 5.4%

**Q.** For `COc1ccc(-c2nnc(NC(=O)c3cc(Cl)ccc3Cl)o2)cc1`, which growth inhibition [1] is on record?
**A.** Its growth inhibition is 4.57%.

**Q.** And the growth inhibition [2]?
**A.** Its growth inhibition is 4.36%.

**Q.** And the viability increase [3]?
**A.** Its viability increase is -5.58%.

**Q.** And the viability [4]?
**A.** The viability was 35.9%.

**Q.** And the inhibition [5]?
**A.** The inhibition was 2.53%.

**Q.** What about the RAM network inhibition [6] of the same compound?
**A.** The RAM network inhibition was 8.05%.

**Q.** With `CCOc1ccc(-n2c(SCC(N)=O)nc3c(c2=O)SCC3)cc1` as the compound, how does the growth inhibition [1] read?
**A.** Its growth inhibition is -1.29%.

**Q.** And the growth inhibition [2]?
**A.** Its growth inhibition is 8.27%.

**Q.** And the viability increase [3]?
**A.** The viability increase was -0.72%.

**Q.** And the viability [4]?
**A.** The viability was 98.2%.

**Q.** What about the inhibition [5] of the same compound?
**A.** Its inhibition is 2.31%.

**Q.** What about the RAM network inhibition [6] of the same compound?
**A.** The RAM network inhibition was 7.32%.

**Q.** Which results are given for `NC1=C(c2ccc(F)cc2)C(=O)CS1`?
**A.** growth inhibition [1]: -17.2%; growth inhibition [2]: 4.04%; viability increase [3]: -1.22%; viability [4]: 91.1%; inhibition [5]: 1.85%; RAM network inhibition [6]: 5.83%

**Q.** Which results are given for `CSc1nc(SCC(=O)NCc2ccco2)c2c3c(sc2n1)COC(C)(C)C3`?
**A.** growth inhibition [1]: -11.7%; growth inhibition [2]: -6.08%; viability increase [3]: -8.04%; viability [4]: 33.9%; inhibition [5]: 2.8%; RAM network inhibition [6]: 7.62%

Reference: PubChem BioAssay
